# This is a sample that favours compounds with a hit; in the whole collection about 1.8% have one here.
# SKN-1 inh = suppressors of acrylamide-induced Pgst-4::GFP reporter in worms, primary screen, SKN-1 inhibitor project, whole organism, uHTS, GFP/RFP fluorescence ratio, strain VP596 | C. elegans VP596 Pgst-4::GFP/RFP ratio, 24 h | inhibition, % at 21.8 µM | 360,000 tested, 0.49% active | AID 624304, 2012;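 active = interference check ratio from 0.5 to 1.5 plus GFP to RFP signal ratio inhibition reaching or exceeding a fixed threshold, cut at about 30% in these data, passing the limit was not always enough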
# E coli Lon inh = inhibitors of E. coli Lon protease, primary screen, biochemical, fluorescence polarization; AID 602123, 2011; P0A9M0; purified E. coli Lon protease; 360,000 tested, 0.42% active; inhibition, % at 7.94 µM; in the data active = inhibition above about 13%, passing the limit was not always enough;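 note: 0% = enzyme with probe and DMSO and 100% = no enzyme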
# TbMetRS inhib = T. brucei MetRS inhibitors, primary screen, biochemical, luminescence | AID 624268, 2012 | purified T. brucei MetRS, ATP depletion, Kinase-Glo luminescence | methionyl-tRNA synthetase (Trypanosoma brucei brucei) | 360,000 tested, 0.4% active | inhibition, % at 11.9 µM;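 active = inhibition above a per-plate cutoff of the control wells' mean inhibition plus 3 SD, cut at about 5.5% in these data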;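 note: 0% = DMSO wells median and 100% = median of wells with control inhibitor compound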
#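 assay system = parasite MetRS enzyme | timing = 15 min preincubation, 2 h reaction, all 25 °C | evaluation = percent inhibition relative to median high and low control wells | medium = HEPES buffer containing pyrophosphatase, BSA, spermine, DTT | compound = single dose, 11.9 µM final nominal, 0.9% final DMSO | detection = Kinase-Glo luminescence, ATP depletion format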
# MT1-MMP act inh = blockers of MT1-MMP proenzyme processing, primary screen, HT1080 RFP-PRO-GFP cells, GFP/RFP fluorescence | GFP/RFP ratio change, % at 20 µM | 360,000 tested, 0.061% active | Matrix metalloproteinase-14 (Homo sapiens), P50281 | AID 651647, 2012 | GFP/RFP ratio fluorescence, overnight; percent of plate control window, DMSO zero;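 active = GFP/RFP ratio change of at least 30% with cell ATP level not reduced by more than half and red fluorescence within 50% of control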
#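 Assay system: HT1080 cells carrying an RFP-PRO-GFP reporter | Dosing: Single dose of 20 µM compound, 1% DMSO final | Incubation: Cells overnight before dosing, compound overnight, 37 °C, 5% CO2 | Evaluation: GFP/RFP fluorescence ratio | Control set: DMSO and RFP-L50D-GFP cell wells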
# PREPL inh = PREPL enzyme inhibitors, primary screen, biochemical, fluorescence polarization; inhibition, % at 5.96 µM; Prolyl endopeptidase-like (Homo sapiens), Q4J6C6; AID 2751, 2010; 320,000 tested, 0.68% active; recombinant PREPL, fluorescence polarization activity-based probe; in the data active = inhibition above about 43%;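 note: 0% = enzyme with DMSO and 100% = wells lacking enzyme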
# Target sequence (Q4J6C6 whole entry, looked up): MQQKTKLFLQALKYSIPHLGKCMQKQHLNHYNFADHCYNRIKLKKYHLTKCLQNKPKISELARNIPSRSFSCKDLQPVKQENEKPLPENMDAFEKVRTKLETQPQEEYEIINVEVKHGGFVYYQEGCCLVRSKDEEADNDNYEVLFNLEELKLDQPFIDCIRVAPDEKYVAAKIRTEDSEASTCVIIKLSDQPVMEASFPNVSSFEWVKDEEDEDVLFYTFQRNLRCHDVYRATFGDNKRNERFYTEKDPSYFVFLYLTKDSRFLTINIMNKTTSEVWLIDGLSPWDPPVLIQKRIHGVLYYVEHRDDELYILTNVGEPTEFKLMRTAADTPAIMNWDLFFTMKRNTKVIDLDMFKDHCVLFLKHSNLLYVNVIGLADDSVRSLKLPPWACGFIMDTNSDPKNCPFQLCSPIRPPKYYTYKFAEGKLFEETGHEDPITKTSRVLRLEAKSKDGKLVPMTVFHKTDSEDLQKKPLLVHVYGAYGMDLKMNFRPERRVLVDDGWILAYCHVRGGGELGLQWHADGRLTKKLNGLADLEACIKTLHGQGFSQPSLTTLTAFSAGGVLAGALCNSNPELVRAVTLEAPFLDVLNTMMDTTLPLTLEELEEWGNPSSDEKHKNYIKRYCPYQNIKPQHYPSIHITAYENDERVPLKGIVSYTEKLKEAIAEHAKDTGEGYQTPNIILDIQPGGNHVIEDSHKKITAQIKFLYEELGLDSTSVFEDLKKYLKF
# hiPSC survival = enhancers of single-cell hiPSC survival, primary screen, ATPlite luminescence; 100% = ROCK inhibitor wells, 0% = DMSO; survival enhancement, % at 20 µM; 360,000 tested, 0.044% active; AID 602274, 2012; in the data active = survival enhancement above about 18%;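 note: cells exposed to compounds for 16 hours before the ATP read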
# Tb MetRS conf = T. brucei MetRS inhibitors, confirmation, biochemical, luminescence. shares compounds with TbMetRS inhib. T. brucei MetRS enzyme, luminescence (ATP depletion). inhibition, % at 11.9 µM. 1,400 tested, 93% active; in the data active = inhibition above about 7%
# Jurkat cytotox = Jurkat T cell cytotoxicity, cytotoxicity control for T. brucei MetRS inhibitor project, luminescence, high throughput | Jurkat cells viability, ATP luminescence | AID 624413, 2012 | 1,400 tested, 12% active | shares compounds with TbMetRS inhib | inhibition, % at 8.3 µM; in the data active = inhibition above about 15%;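 note: 0% = vehicle and 100% = reference inhibitor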
# TbMetRS FP orth = T. brucei MetRS inhibitors, orthogonal assay for T. brucei MetRS inhibitor project, biochemical, fluorescence polarization | shares compounds with TbMetRS inhib | purified T. brucei MetRS | inhibition, % at 11.9 µM | 1,400 tested, 44% active | AID 651607, 2012; in the data active = inhibition above about 17%;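 note: 0% = vehicle wells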
# An asterisk follows results filed as active; · = not tested or not shown.
SMILES,SKN-1 inh,E coli Lon inh,TbMetRS inhib,MT1-MMP act inh,PREPL inh,hiPSC survival,Tb MetRS conf,Jurkat cytotox,TbMetRS FP orth
O=C1CCC(C(=O)OC(C(=O)c2c[nH]c3ccccc23)c2ccccc2)=NN1 (centres undefined),7.6,-1.4,9.9*,1.4,-2.0,-0.1,23.6*,3.9,8.7
O=C(CCCOc1ccc(Cl)cc1Cl)NCCCn1ccnc1,-4.3,-7.9,6.5*,-2.3,18.6,3.6,18.1*,-7.2,11.4
O=C1NC[C@@H](CCCCN2CCN(Cc3ccccc3)C(=O)C2=O)N(Cc2ccccc2)C1=O,1.1,0.4,0.1,2.3,·,0.0,·,·,·
COC(=O)/C(=C\Nc1ccc(OC)cc1)NC(=O)c1ccc(Cl)cc1Cl,0.2,2.6,20.2*,1.0,3.2,1.9,56.7*,7.2,30.3*
COc1ccc(N2CCN(CCCNC(=O)C(=O)c3c(C)[nH]c4ccccc34)CC2)cc1,-7.4,1.6,5.9*,1.4,16.7,0.8,18.1*,-1.9,8.1
O=C(/C(=C\c1ccccc1)c1nc2ccccc2[nH]1)c1ccc(Cl)cc1,0.4,-1.1,9.7*,-19.0,-9.5,-1.3,3.8,78.8*,-0.3
O=C(NCc1ccccc1)[C@@H]1CCCN1C(=O)[C@@H]1CCCN1C(=O)c1cccs1,13.3,-1.4,-0.3,2.1,·,0.0,·,·,·
NC(c1csc(NC(=O)Nc2ccc(OC(F)(F)F)cc2)n1)C1CCCCC1 (centres undefined),1.0,-3.8,-0.2,-4.2,·,-6.8,·,·,·
CC(=O)Cc1nsc(Nc2ccc(Cl)cc2)n1,9.9,-18.1,10.0*,3.6,-3.3,0.5,4.5,2.0,5.4
CCCCC#Cc1cncc(C(=O)NN)c1,-19.0,-2.3,5.7*,-6.8,3.7,-0.2,2.5,6.4,5.9
Nc1nnc(CC(=O)N/N=C/c2ccc(-c3ccccc3)o2)s1,5.3,-3.5,8.1*,1.9,8.1,0.1,4.8,0.5,9.1
COc1cc(/C=C(/C#N)c2ccccc2)ccc1Oc1ccc([N+](=O)[O-])cn1,5.9,-13.0,-1.4,0.2,18.1,-0.2,·,·,·
Cc1[nH]c2ccccc2c1C(=O)C(=O)N1CCN(c2ccccc2)CC1,8.3,0.2,11.8*,-1.0,-10.6,0.0,19.4*,-11.7,9.7
COc1ccc(-c2nnc(OC)c3ccccc23)cc1,2.7,-12.5,-0.5,-0.7,-10.6,0.0,·,·,·
CC(C)c1ccc(N)c(S(=O)(=O)O)c1,7.7,0.5,7.7*,-4.7,-7.5,-0.3,1.9,0.3,6.3
O=C(O)c1ccc([N+](=O)[O-])c2c1C(=O)c1ccccc1C2=O,0.2,-5.2,-0.3,6.0,1.0,5.9,·,·,·
NC(=O)c1cccc(-c2ccnc3c2CC(C(=O)Nc2ccc(Cl)cc2)O3)c1 (centres undefined),-9.3,2.5,51.5*,3.6,·,-3.6,70.0*,4.5,47.1*
C[C@H](O)[C@@H]1C(=O)N2CCc3c([nH]c4ccccc34)[C@@H]2C[C@@H]1N(C)Cc1ccc(Cl)cc1,17.7,-2.8,86.7*,-39.0,·,1.1,104.4*,-5.5,83.4*
CN(Cc1ccn[nH]1)C(=O)C1CCC(=O)N(Cc2cccc(C(F)(F)F)c2)C1 (centres undefined),16.7,-8.1,-0.3,0.5,-1.9,-0.6,·,·,·
CC(C(=O)N1CCOCCOCCOCC1)N1C(=O)c2ccccc2C1=O (centres undefined),-4.1,1.5,-0.8,0.5,1.1,4.0,·,·,·
Cc1ccc(NC(=O)COC(=O)CNC(=O)c2cccs2)cc1S(=O)(=O)N1CCOCC1,7.4,-6.3,-0.4,1.4,·,6.8,·,·,·
O=C1CC(N(CCc2ccccc2)C(=S)Nc2ccccc2)C(=O)N1c1ccc(Br)cc1 (centres undefined),6.5,6.3,96.6*,-20.2,0.9,-1.7,98.8*,14.7,129.7*
CCC(C)[C@H](NC(=O)NCCC1=CCCCC1)C(=O)OC (some centres undefined),4.6,-3.6,0.2,0.8,6.7,-0.3,·,·,·
Cc1c(NS(=O)(=O)c2cccc(C(=O)NCc3cccc(Cl)c3)c2)c(=O)n(-c2ccccc2)n1C,-11.9,-17.0,17.8*,0.0,·,-1.5,42.6*,6.5,27.3*
Nc1nnc(CC(=O)N/N=C/c2ccc(-c3ccc(Cl)cc3Cl)o2)s1,5.5,-1.8,10.8*,2.3,-9.0,-0.1,2.9,3.7,5.4
SMILES,SKN-1 inh,E coli Lon inh,TbMetRS inhib,MT1-MMP act inh,PREPL inh,hiPSC survival,Tb MetRS conf,Jurkat cytotox,TbMetRS FP orth
Cc1noc(C)c1C(=O)N1CCC1(C)C(=O)NS(=O)(=O)c1cccc(Cl)c1 (centres undefined),4.4,21.0,-0.2,2.3,·,1.2,·,·,·
COCCC(=O)NNS(=O)(=O)c1ccc(Cl)cc1,3.4,1.3,-0.2,-2.8,5.1,-0.5,·,·,·
COc1ccc(-c2ccc3[nH]c4c(c3c2)CCN2C(=O)[C@@H]([C@H](C)O)[C@@H](N(C)C(=O)Nc3cc(Cl)cc(Cl)c3)C[C@@H]42)cc1,6.2,-7.3,7.8*,-11.3,·,0.5,10.8*,13.0,12.4
C#CCOCCOCCOCCNc1nc(N2CCN(C(=O)[C@H](CCC(=O)O)n3cc(C(N)[C@H](C)CC)nn3)CC2)nc(N2CCN(C(=O)[C@H](Cc3cc4ccccc4[nH]3)n3cc(C(N)[C@H](C)CC)nn3)CC2)n1 (some centres undefined),·,·,·,·,9.0,·,·,·,·
O=C(C(=O)N1CCN(Cc2ccccc2)CC1)c1c[nH]c2ccccc12,2.5,1.6,11.9*,-4.3,-13.9,3.3,21.2*,-5.5,3.8
O=C(Nc1nnc(COc2ccccc2F)s1)Nc1ccccc1F,7.2,4.0,14.6*,5.1,-11.7,-0.5,25.2*,3.6,11.8
Cc1c(C)c2ccc(OCC(=O)NCCc3c[nH]c4ccccc34)cc2oc1=O,7.9,3.8,-0.5,4.1,·,-0.5,·,·,·
